Compound activity as filed in PubChem.
V1aR counter – counter-screen for oxytocin receptor agonists: human V1a receptor agonists | P37288 | CHO-V1R cells, Fluo-8 calcium fluorescence, agonist mode; 0% DMSO, 100% 3 nM vasopressin | activation, % at 3 µM | 320,000 compounds, 0.25% hits | AID 2797;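 active = activation above the mean activation of all tested compounds plus 3 SD, per screening run, cut at about 20% in these data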;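 note: signal is peak over basal fluorescence ratio across a 100 second FLIPR read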
Target sequence (P37288 whole entry, looked up): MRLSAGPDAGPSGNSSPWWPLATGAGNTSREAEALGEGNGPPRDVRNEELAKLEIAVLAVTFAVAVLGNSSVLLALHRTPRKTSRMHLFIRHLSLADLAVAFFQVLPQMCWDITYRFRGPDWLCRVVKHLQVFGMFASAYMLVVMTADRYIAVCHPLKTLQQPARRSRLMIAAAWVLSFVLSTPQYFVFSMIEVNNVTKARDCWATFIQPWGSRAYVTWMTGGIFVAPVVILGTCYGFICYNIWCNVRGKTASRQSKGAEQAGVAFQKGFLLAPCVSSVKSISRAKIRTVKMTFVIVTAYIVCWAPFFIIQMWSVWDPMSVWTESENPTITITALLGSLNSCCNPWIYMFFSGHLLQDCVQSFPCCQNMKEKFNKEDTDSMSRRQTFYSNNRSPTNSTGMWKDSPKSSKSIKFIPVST
OX1R antag-1 – human HCRTR1 antagonism; O43613; CHO/OX1R cells, Fluo-8 calcium fluorescence, orexin A; inhibition, % at 5 µM; 330,000 compounds, 0.43% hits; AID 434989;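 active = inhibition above its plate's threshold, mean inhibition of all tested compounds on the plate plus 3 SD, cut at about 37% in these data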
CHO parental Ca – signal in parental CHO cells, OX1R antagonist counter-screen; inhibition, % at 5.6 µM; parental CHO-K1, ATP-induced calcium, Fluo-8 fluorescence; 330,000 compounds, 0.63% hits; AID 463079;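 active = inhibition above that plate's mean sample inhibition plus 3 SD, cut at about 26% in these data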
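Material: parental CHO cells / Compound: single nominal dose of 5.6 µM per compound / Signal: Fluo-8 fluorescence / Replicates: singlicate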
OX1R antag-2 – antagonists of human orexin 1 receptor (OX1R); O43613; OX1R-expressing cells, FRET antagonist read-out; inhibition, % at 6.6 µM; 330,000 compounds, 1.8% hits; AID 485270; in the data active = inhibition mostly above about 38%, no sharp cut-off; inactive = mostly below about 40%
OXTR potentiator – human OXTR potentiation. P30559. CHO-OTR cells, Fluo-8 calcium fluorescence, potentiator mode; 0% = oxytocin EC15, 100% = EC100. activation, % at 3 µM. 320,000 compounds, 0.061% hits;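 active = activation above that plate's cutoff, the mean activation of tested compounds plus 3 SD, cut at about 6.6% in these data, passing the limit was not always enough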
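Assay system: CHO cell line stably expressing human OTR. Reagent: EC15 oxytocin agonist. Dosing: single dose, 3.0 µM nominal final compound concentration. Timing: compound 6 min at room temperature before oxytocin, 100 s read. Signal: kinetic Fluo-8 calcium fluorescence. Controls: oxytocin EC15 low and EC100 high.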
OXTR ag – agonists of human oxytocin receptor. 320,000 compounds, 0.32% hits. CHO-OTR cells, Fluo-8 calcium fluorescence; normalized: DMSO 0%, oxytocin 100%. P30559. activation, % at 3 µM;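 active = activation above the mean of all tested compounds plus 3 SD, cutoff set per screening run, cut at about 20% in these data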;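 note: peak over basal fluorescence ratio from a 100 s FLIPR kinetic read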
A number is an active result. Hits are enriched below; roughly 2.6% of the tested compounds scored in any of these assays.

How did Cc1cc(NC(=O)c2ccc(COc3ccc(Cl)c(C)c3)o2)no1 do in these assays?
V1aR counter: inactive; OX1R antag-1: inactive; CHO parental Ca: inactive; OX1R antag-2: inactive; OXTR potentiator: inactive; OXTR ag: inactive

What do the screens show for `O=[N+]([O-])c1c(Nc2ccccc2)ccc2nonc12`?
V1aR counter: inactive; OX1R antag-1: inactive; CHO parental Ca: inactive; OX1R antag-2: 64; OXTR potentiator: inactive; OXTR ag: inactive

How did Cc1cc(C(=O)OCC(=O)NC(=O)c2cccn2C)c2ccccc2n1 do in these assays?
V1aR counter: inactive; OX1R antag-1: inactive; CHO parental Ca: 45; OX1R antag-2: inactive; OXTR potentiator: inactive; OXTR ag: inactive

How did COc1ccc(-c2csc(NC(=O)CSCc3c(C)noc3C)n2)cc1OC do in these assays?
V1aR counter: inactive; OX1R antag-1: inactive; CHO parental Ca: inactive; OX1R antag-2: inactive; OXTR potentiator: inactive; OXTR ag: inactive

How did Cc1c(-c2ccc(O)cc2)nc2nc(-c3ccccc3)c(-c3ccccc3)nn12 do in these assays?
V1aR counter: 279.5; OX1R antag-1: 99.2; CHO parental Ca: 89.6; OX1R antag-2: inactive; OXTR potentiator: inactive; OXTR ag: 144.3

Results for O=C(C1=C(O)C(=O)N(c2nccs2)C1c1ccccc1)c1cc2ccccc2o1 (centres undefined) ?
V1aR counter: 186; OX1R antag-1: 52; CHO parental Ca: inactive; OX1R antag-2: inactive; OXTR potentiator: inactive; OXTR ag: 20

What do the screens show for `O=c1oc(CCCO)cc2ccc(C#CC3(O)CCCCC3)cc12`?
V1aR counter: inactive; OX1R antag-1: inactive; CHO parental Ca: inactive; OX1R antag-2: inactive; OXTR potentiator: inactive; OXTR ag: inactive

How did CC1(C)O[C@@H]2[C@H](O1)[C@@H](COS(=O)(=O)O)O[C@H]2n1c(=S)[nH]c2c(=O)[nH]c(N)nc21 do in these assays?
V1aR counter: inactive; OX1R antag-1: inactive; CHO parental Ca: inactive; OX1R antag-2: inactive; OXTR potentiator: inactive; OXTR ag: inactive

How did NC(=O)c1c(NC(=O)c2ccccc2F)sc2c1CCCC2 do in these assays?
V1aR counter: inactive; OX1R antag-1: inactive; CHO parental Ca: inactive; OX1R antag-2: 73.7; OXTR potentiator: inactive; OXTR ag: inactive

How did O=C(NCc1ccccc1)N1CCN(c2ccc(F)cc2)CC1 do in these assays?
V1aR counter: inactive; OX1R antag-1: inactive; CHO parental Ca: inactive; OX1R antag-2: inactive; OXTR potentiator: inactive; OXTR ag: inactive

What do the screens show for `COc1ccccc1NS(=O)(=O)c1ccc(C(=O)N2CCCCCCC2)cc1`?
V1aR counter: inactive; OX1R antag-1: inactive; CHO parental Ca: inactive; OX1R antag-2: 26; OXTR potentiator: inactive; OXTR ag: inactive

What do the screens show for `COc1ccc(COC(=O)CNC(=O)C2CCCCC2)cc1F`?
V1aR counter: inactive; OX1R antag-1: inactive; CHO parental Ca: inactive; OX1R antag-2: inactive; OXTR potentiator: inactive; OXTR ag: inactive

Results for C[C@H](CO)N1C[C@H](C)[C@@H](CN(C)S(=O)(=O)c2ccc(F)cc2)Oc2ccc(NS(=O)(=O)c3ccccc3)cc2C1=O ?
V1aR counter: inactive; OX1R antag-1: inactive; CHO parental Ca: inactive; OX1R antag-2: inactive; OXTR potentiator: inactive; OXTR ag: inactive

What do the screens show for `CCN(CC)S(=O)(=O)c1cc(C(=O)Nc2cc(C)on2)c(Cl)cc1Cl`?
V1aR counter: inactive; OX1R antag-1: inactive; CHO parental Ca: inactive; OX1R antag-2: inactive; OXTR potentiator: inactive; OXTR ag: inactive

How did CC1CCCN(C2=C(NS(=O)(=O)c3ccc(Cl)cc3)C(=O)c3ccccc3C2=O)C1 (centres undefined) do in these assays?
V1aR counter: inactive; OX1R antag-1: inactive; CHO parental Ca: inactive; OX1R antag-2: inactive; OXTR potentiator: inactive; OXTR ag: inactive

Results for Cc1cccc(NC(=O)C2CCCN(S(=O)(=O)c3cccc4cccnc34)C2)c1 (centres undefined) ?
V1aR counter: inactive; OX1R antag-1: inactive; CHO parental Ca: inactive; OX1R antag-2: 54; OXTR potentiator: inactive; OXTR ag: inactive
